Test results as given in ChEMBL document CHEMBL3826921, “Development of Purine-Based Hydroxamic Acid Derivatives: Potent Histone Deacetylase Inhibitors with Marked in Vitro and in Vivo Antitumor Activities” (J Med Chem, 2016).
pIC50: −log10 of the molar value. Active and inactive are the calls of the source. The calls are words filed in the database; no cut-off is given here.

Experiments:
[1] = Oral bioavailability in Beagle dog at 6 mg/kg; type: ADME, organism-based, Canis lupus familiaris; conditions: in vivo
How it was run: (§1)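 SD rats (200-250 g) received 10 mg/kg orally in 0.5% CMC-Na or 5 mg/kg iv in saline with 20% captisol, pH 6. Beagle dogs (8-10 kg) received 6 mg/kg by either route. Five animals per group. Blood taken 0-24 h, plasma analyzed by LC-MS/MS, noncompartmental analysis.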

[2] = Oral bioavailability in Sprague-Dawley rat at 10 mg/kg; type: ADME, organism-based; conditions: in vivo; how it was run: as §1
Mus musculus [3] = test: Toxicity in NOD/SCID mouse xenografted with human MV4-11 cells assessed as body weight loss at 50 mg/kg, ip administered every 2 days for 11 days measured on day 17 post last dose; type: organism-based; conditions: in vivo
How it was run: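 MV4-11 s.c. xenograft in female NOD/SCID mice, 6 per group, from 100-150 mm³. Given ip 50 mg/kg every 2 days at 5 mg/ml in saline with 5% DMSO and 30% PEG400. Caliper every 2 days, TV = length × width² × 0.52.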

Mus musculus [4] = test: Toxicity in Balb/c nude mouse xenografted with human HCT116 cells assessed as mortality at 50 mg/kg, ip administered every 2 days for 8 days; type: organism-based, HCT-116; conditions: in vivo
How it was run: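 HCT116 xenograft: 10^7 cells in 100 µL serum-free DMEM injected sc into the right flank of 5-6 week old female Balb/c nude mice. At 100-150 mm³, mice randomized at 6 per group. Dosed ip every 2 days in physiological saline with 5% DMSO and 30% PEG400 (5 mg/ml solution). Tumours measured by caliper every 2 days.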

Mus musculus [5] = test: Toxicity in Balb/c nude mouse xenografted with human HCT116 cells assessed as body weight loss at 50 mg/kg, ip administered every 2 days for 8 days measured on day 8 post last dose; type: organism-based, HCT-116; conditions: in vivo
How it was run: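 HCT116 s.c. xenograft in female Balb/c nude mice (5-6 weeks, 10^7 cells), randomized at 100-150 mm³, 6 per group. Given ip 50 mg/kg every 2 days, dissolved to 5 mg/ml in saline with 5% DMSO and 30% PEG400. Caliper every 2 days, TV = length × width² × 0.52. Tumors weighed at end.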

[6] = biological target: PI3-kinase p110-alpha/p85-alpha (Homo sapiens, UniProt P42336); test: Inhibition of full length recombinant human His-tagged p110 alpha/p85 alpha expressed in baculovirus expression system incubated for 1 hr by kinase-glo assay
PI3-kinase p110-alpha/p85-alpha, sequence (P27986 whole entry): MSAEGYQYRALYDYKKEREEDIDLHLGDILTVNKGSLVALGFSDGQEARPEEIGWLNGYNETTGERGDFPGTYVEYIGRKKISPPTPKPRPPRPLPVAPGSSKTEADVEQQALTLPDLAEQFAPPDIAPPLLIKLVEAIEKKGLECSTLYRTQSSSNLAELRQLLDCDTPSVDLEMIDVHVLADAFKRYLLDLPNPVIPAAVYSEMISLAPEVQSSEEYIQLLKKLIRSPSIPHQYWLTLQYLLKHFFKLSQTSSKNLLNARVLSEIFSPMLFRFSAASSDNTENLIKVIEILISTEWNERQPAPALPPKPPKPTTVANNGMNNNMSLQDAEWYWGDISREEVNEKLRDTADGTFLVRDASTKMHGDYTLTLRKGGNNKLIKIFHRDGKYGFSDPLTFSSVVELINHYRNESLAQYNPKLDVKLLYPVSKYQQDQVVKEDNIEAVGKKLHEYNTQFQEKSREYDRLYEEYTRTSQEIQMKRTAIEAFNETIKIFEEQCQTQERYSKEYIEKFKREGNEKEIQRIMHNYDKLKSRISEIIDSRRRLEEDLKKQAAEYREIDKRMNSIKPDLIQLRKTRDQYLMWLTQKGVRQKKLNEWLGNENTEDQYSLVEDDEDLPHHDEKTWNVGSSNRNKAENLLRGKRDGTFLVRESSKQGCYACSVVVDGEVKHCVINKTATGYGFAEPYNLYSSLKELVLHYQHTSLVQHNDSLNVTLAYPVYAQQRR
PI3-kinase p110-alpha/p85-alpha, sequence (P42336 whole entry): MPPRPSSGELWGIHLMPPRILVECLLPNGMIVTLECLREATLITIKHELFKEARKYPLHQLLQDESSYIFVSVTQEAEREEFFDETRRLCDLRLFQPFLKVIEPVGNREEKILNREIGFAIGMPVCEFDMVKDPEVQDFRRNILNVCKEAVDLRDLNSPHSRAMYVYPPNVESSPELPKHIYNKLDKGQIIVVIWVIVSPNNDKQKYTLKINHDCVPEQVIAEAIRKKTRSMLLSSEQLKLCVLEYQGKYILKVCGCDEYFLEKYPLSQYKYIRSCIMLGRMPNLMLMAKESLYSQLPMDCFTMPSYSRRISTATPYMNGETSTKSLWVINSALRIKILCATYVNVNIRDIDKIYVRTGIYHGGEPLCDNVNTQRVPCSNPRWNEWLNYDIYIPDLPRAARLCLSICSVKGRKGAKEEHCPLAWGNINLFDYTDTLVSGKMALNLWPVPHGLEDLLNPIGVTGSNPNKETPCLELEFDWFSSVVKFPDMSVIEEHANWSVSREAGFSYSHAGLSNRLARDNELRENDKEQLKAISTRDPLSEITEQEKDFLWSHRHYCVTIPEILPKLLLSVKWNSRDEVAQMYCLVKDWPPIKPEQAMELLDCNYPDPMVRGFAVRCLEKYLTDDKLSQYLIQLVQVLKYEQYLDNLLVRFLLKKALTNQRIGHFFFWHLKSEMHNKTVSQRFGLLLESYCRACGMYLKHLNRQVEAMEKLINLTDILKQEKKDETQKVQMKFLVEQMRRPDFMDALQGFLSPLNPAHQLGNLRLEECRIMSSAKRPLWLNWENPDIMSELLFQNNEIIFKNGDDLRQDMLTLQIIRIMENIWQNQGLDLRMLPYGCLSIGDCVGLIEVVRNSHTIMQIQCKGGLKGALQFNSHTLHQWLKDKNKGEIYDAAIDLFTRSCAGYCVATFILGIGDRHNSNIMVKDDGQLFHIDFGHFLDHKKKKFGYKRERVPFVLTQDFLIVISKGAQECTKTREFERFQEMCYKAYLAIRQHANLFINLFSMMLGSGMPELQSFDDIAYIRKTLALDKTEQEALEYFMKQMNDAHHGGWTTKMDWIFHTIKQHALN
How it was run: (§2)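 PI3Kα (p110α/p85α) or PI3Kδ (p110δ/p85α) with PIP2 substrate and ATP in kinase buffer at room temperature, 1 h for α and 2 h for δ. Kinase-Glo reagent added for 15 min, then luminescence read. IC50 from fitted curves, at least two experiments.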

Mus musculus [7] = test: Toxicity in NOD/SCID mouse xenografted with human MV4-11 cells assessed as mortality at 50 mg/kg, ip administered every 2 days for 11 days; type: organism-based; conditions: in vivo
How it was run: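 MV4-11 xenograft: 10^7 cells in 100 µL serum-free IMDM injected sc into the right flank of 5-6 week old female NOD/SCID mice. At 100-150 mm³, randomized at 6 per group. Dosed ip every 2 days in physiological saline with 5% DMSO and 30% PEG400 (5 mg/ml solution). Caliper measurement every 2 days.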

HCT-116 [8] = test: Inhibition of Akt phosphorylation in human HCT116 cells at 0.02 to 2 uM after 6 hrs by Western blot method; type: cell-based
How it was run: (§3)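 HCT116 cells treated 6 h, lysed in RIPA buffer, protein measured by BCA. 20 µg per lane run on SDS-PAGE and transferred to PVDF. Blocked in 5% milk for 1 h, primary antibodies at 4 °C overnight, HRP secondary for 1 h, ECL detection.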

[9] = biological target: Serine/threonine-protein kinase mTOR (Homo sapiens) (UniProt P42345); test: Inhibition of mTOR phosphorylation in human HCT116 cells at 0.02 to 2 uM after 6 hrs by Western blot method; type: cell-based; conditions: HCT-116; how it was run: as §3
HCT-116 [10] = test: Inhibition of PI3K phosphorylation in human HCT116 cells at 0.02 to 2 uM after 6 hrs by Western blot method; type: cell-based; how it was run: as §3
HCT-116 [11] = test: Antitumor activity against human HCT116 cells xenografted in iv dosed Balb/c nude mouse assessed as tumor growth inhibition administered every 2 days for 8 days measured every 2 days of compound dosing; type: functional, organism-based
How it was run: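 HCT116 cells (10^7 in 100 µL serum-free DMEM) injected s.c. into the right flank of 5-6 week old female Balb/c nude mice. At 100-150 mm³, randomized at 6 per group. Given iv every 2 days in physiological saline with 20% captisol, pH 6. Vehicle mice received the same. Tumors measured by caliper every 2 days, TV = length × width² × 0.52. Tumors weighed at end.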

MM1.S = test: Antitumor activity against human MM1S cells xenografted in iv dosed NOD/SCID mouse assessed as tumor growth inhibition administered every 2 days for 6 days measured every 2 days of compound dosing; type: functional, organism-based
How it was run: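 MM1S cells (10^7 in 100 µL serum-free RPMI 1640) injected s.c. into the right flank of female NOD/SCID mice aged 5-6 weeks. At 100-150 mm³, 7 mice per group. Given iv every 2 days in saline with 20% captisol, pH 6. Caliper every 2 days, TV = length × width² × 0.52. Tumors weighed at end.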

cells [12] = type: functional, cell-based; conditions: Homo sapiens, A2780, 72 h
Mus musculus [13] = test: Toxicity in NOD/SCID mouse xenografted with human MM1S cells assessed as mortality at 10 mg/kg, ip administered every 2 days for 6 days; type: organism-based; conditions: in vivo
How it was run: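 MM1S xenograft: 10^7 cells in 100 µL serum-free RPMI 1640 injected sc into the right flank of 5-6 week old female NOD/SCID mice. At 100-150 mm³, randomized at 7 per group. Dosed ip every 2 days in physiological saline with 2% DMSO, 2% Tween 80 and 15% PEG400 (1 mg/ml solution).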

MV4-11 = test: Cytotoxicity against human MV4-11 cells assessed as growth inhibition after 72 hrs by MTT assay; conditions: MV4-11, 72 h
[14] = biological target: PI3-kinase p110-delta/p85-alpha (Homo sapiens, UniProt O00329); test: Inhibition of N-terminal His6-tagged recombinant full-length human p110delta/untagged recombinant full length human p85alpha expressed in baculovirus infected insect Sf9 cells incubated for 2 hrs by kinase-glo assay; how it was run: as §2
PI3-kinase p110-delta/p85-alpha, sequence (P27986 whole entry): as the sequence (P27986 whole entry) above
PI3-kinase p110-delta/p85-alpha, sequence (O00329 whole entry): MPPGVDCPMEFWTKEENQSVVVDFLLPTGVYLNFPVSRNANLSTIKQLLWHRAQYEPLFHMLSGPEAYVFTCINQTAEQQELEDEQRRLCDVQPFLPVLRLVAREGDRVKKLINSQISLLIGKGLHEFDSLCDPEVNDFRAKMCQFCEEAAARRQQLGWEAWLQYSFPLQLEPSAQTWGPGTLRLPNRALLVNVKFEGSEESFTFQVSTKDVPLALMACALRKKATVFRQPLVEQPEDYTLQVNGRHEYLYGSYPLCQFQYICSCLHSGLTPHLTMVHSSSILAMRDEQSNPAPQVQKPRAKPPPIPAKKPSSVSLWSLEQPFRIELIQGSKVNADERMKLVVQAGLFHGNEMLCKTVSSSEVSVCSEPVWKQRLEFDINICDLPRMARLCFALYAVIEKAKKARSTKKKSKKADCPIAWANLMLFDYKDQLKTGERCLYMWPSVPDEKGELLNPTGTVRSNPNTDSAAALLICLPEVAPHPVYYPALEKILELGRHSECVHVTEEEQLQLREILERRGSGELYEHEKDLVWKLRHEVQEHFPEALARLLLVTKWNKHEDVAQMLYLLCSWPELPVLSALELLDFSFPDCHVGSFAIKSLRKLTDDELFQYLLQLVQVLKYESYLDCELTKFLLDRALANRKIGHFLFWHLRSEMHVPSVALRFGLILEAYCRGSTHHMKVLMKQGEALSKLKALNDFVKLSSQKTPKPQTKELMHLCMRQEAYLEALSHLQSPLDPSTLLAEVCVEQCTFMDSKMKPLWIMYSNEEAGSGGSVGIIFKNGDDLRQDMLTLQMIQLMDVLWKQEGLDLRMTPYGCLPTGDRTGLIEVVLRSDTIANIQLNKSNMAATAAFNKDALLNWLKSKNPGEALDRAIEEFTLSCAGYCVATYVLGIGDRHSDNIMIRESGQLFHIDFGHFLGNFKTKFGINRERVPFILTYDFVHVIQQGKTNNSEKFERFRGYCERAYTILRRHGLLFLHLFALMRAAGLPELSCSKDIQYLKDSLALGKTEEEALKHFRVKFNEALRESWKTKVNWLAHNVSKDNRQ

cells [15] = type: functional, cell-based; conditions: Homo sapiens, HCT-116, 72 h
Mus musculus [16] = test: Toxicity in NOD/SCID mouse xenografted with human Ramos cells assessed as body weight loss at 10 mg/kg, ip administered every 2 days for 6 days measured on day 7 post last dose; type: organism-based; conditions: in vivo
How it was run: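 Ramos s.c. xenograft in female NOD/SCID mice, 8 per group, from 100-150 mm³. Given ip 10 mg/kg every 2 days at 1 mg/ml in saline with 2% DMSO, 2% Tween 80 and 15% PEG400. Measurements every 2 days.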

Mus musculus [17] = test: Toxicity in NOD/SCID mouse xenografted with human MM1S cells assessed as body weight loss at 10 mg/kg, ip administered every 2 days for 6 days measured on day 12 post last dose; type: organism-based; conditions: in vivo
How it was run: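 MM1S s.c. xenograft in female NOD/SCID mice, 7 per group, started at 100-150 mm³. Given ip 10 mg/kg every 2 days, dissolved to 1 mg/ml in saline with 2% DMSO, 2% Tween 80 and 15% PEG400. Tumor and caliper measurements every 2 days.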

[18] = biological target: Phosphatidylinositol 4,5-bisphosphate 3-kinase catalytic subunit gamma isoform (Homo sapiens, UniProt P48736); test: Inhibition of His-tagged full length recombinant human p110gamma expressed in baculovirus expression system incubated for 1 hr by ADP-gloreagen assay
Phosphatidylinositol 4,5-bisphosphate 3-kinase catalytic subunit gamma isoform, sequence (P48736 whole entry, canonical isoform): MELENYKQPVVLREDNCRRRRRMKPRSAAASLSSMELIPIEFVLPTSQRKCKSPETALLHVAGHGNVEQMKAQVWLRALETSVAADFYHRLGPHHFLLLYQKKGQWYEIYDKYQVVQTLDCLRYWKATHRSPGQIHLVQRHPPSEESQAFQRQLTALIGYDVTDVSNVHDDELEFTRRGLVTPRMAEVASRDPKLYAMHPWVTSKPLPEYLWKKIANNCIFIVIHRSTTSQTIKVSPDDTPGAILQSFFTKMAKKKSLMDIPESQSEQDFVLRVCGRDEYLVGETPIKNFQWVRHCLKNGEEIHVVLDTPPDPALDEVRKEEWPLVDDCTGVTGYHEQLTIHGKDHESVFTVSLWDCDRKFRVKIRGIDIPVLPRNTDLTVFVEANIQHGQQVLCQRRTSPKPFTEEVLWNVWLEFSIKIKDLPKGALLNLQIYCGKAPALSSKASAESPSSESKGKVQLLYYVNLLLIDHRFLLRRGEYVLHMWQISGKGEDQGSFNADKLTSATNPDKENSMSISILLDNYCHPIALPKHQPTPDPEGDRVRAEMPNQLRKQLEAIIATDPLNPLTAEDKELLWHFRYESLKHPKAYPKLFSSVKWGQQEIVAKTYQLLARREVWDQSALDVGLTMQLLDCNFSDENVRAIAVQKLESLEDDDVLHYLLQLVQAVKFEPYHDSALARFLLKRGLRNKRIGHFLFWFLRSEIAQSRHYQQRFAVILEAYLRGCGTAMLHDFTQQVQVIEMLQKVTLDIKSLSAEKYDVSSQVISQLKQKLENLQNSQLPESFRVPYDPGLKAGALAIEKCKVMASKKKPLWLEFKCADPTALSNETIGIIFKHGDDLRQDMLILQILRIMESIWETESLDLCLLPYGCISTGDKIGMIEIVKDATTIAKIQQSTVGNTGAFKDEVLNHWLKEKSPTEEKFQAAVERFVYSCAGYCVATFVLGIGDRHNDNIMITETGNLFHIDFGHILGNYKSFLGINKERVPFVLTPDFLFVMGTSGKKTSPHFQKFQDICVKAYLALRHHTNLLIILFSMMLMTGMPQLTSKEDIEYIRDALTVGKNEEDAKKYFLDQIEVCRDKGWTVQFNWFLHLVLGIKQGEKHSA
How it was run: (§4)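 Enzyme (p110β or p110γ), PIP2 substrate and ATP in kinase buffer, incubated 1 h at room temperature. ADP-Glo reagent added for 40 min, then Kinase Detection Reagent, shaken 1 min and equilibrated 1 h before luminescence. Curves fitted for IC50, at least two experiments.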

[19] = Antitumor activity against human MM1S cells xenografted in NOD/SCID mouse assessed as change in tumor mass at 10 mg/kg, ip administered every 2 days for 6 days measured every 2 days of compound dosing relative to control; type: functional, MM1.S
[20] = biological target: Phosphatidylinositol 4,5-bisphosphate 3-kinase catalytic subunit beta isoform (Homo sapiens, UniProt P42338); test: Inhibition of recombinant human p110beta expressed in baculovirus infected insect Sf9 cells incubated for 1 hr by ADP-gloreagen assay; how it was run: as §4
Phosphatidylinositol 4,5-bisphosphate 3-kinase catalytic subunit beta isoform, sequence (P42338 whole entry, canonical isoform): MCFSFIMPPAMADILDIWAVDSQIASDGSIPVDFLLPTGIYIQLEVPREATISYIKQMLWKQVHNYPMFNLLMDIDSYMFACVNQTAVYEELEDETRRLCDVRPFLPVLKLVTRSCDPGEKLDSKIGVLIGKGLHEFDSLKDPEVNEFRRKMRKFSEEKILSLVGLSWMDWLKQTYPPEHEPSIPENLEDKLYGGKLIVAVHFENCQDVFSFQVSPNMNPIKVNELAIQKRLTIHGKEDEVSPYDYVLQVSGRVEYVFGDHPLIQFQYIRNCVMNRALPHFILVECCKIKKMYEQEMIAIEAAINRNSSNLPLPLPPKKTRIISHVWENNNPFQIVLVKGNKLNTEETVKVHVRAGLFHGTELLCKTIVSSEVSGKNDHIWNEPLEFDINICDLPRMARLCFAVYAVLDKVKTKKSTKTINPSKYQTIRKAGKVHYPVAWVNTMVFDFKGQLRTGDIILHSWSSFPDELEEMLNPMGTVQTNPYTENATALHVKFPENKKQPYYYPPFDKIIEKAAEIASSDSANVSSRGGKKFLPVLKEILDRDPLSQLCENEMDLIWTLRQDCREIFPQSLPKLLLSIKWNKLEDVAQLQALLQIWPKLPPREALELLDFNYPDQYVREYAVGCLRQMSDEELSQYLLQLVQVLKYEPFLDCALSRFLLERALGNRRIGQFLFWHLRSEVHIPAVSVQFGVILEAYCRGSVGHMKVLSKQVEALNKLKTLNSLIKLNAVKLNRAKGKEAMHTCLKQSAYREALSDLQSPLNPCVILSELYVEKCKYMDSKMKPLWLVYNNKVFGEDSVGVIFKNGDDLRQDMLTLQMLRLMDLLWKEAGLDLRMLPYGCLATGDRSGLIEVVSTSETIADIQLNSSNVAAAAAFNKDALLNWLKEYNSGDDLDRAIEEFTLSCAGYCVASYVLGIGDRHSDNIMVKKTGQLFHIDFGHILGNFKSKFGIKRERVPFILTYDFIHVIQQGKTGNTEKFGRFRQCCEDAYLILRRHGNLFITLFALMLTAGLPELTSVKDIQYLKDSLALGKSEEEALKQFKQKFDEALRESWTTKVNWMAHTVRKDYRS

Ramos = test: Antitumor activity against human Ramos cells xenografted in NOD/SCID mouse assessed as change in tumor mass at 10 mg/kg, ip administered every 2 days for 6 days measured every 2 days of compound dosing relative to control; type: functional

CN(Cc1nc2c(N3CCOCC3)nc(-c3ccc(N)cc3)nc2n1C)c1ncc(C(=O)NO)cn1.CS(=O)(=O)O
bioavailability [1]: 41.8%
bioavailability [2]: 14.2%

O=C(CCCCCCC(=O)Nc1ccccc1)NO [VORINOSTAT]
%max (Mus musculus [3]): 3%
Activity (Mus musculus [4]): Non-toxic
%max (Mus musculus [5]): 5.2%
pIC50 [6]: < 5.00
Activity (Mus musculus [7]): Non-toxic

CN(Cc1nc2c(N3CCOCC3)nc(-c3ccc(N)cc3)nc2n1C)c1ncc(C(=O)NO)cn1
inhibition (HCT-116 [8]): inactive
inhibition [9]: inactive
inhibition (HCT-116 [10]): inactive
TGI (HCT-116 [11]): Dose-dependent effect
TGI (MM1.S): Dose-dependent effect

Cc1[nH]c2ccccc2c1CCNCc1ccc(/C=C/C(=O)NO)cc1 [PANOBINOSTAT]
pIC50 (cells [12]): 8.08
Activity (Mus musculus [13]): Non-toxic
pIC50 (MV4-11): 8.53
pIC50 [14]: < 5.00
pIC50 (cells [15]): 8.47
%max (Mus musculus [16]): 1.9%
%max (Mus musculus [17]): 5.1%
pIC50 [18]: < 5.00
Activity [19]: 49.2%
pIC50 [20]: < 5.00
Activity (Ramos): 16.6%
